Screening data as filed in PubChem.
L major viab: inhibitors of Leishmania major promastigote growth. Leishmania major promastigotes, resazurin fluorescence viability. inhibition, % at 10 µM. 200,000 tested, 9% active;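 also: promastigotes grown with compound for 44 hours at 28 °C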
PfG6PD inh: PfG6PD (Plasmodium falciparum) enzyme inhibition; PfGluPho enzyme, NADPH resazurin-diaphorase fluorescence; inhibition, % at 20 µM; 350,000 tested, 0.78% active;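 active = inhibition reaching at least a set limit at 20 µM in the primary screen, cut at about 59% in these data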
G6PDH counter: L. mesenteroides G6PDH inhibition counter-screen | Purified L. mesenteroides G6PDH, diaphorase/resazurin coupled fluorescence, 45 min | inhibition, % at 5 µM | 200,000 tested, 0.12% active
Diaph act CS: counter-screen for diaphorase-based assays: diaphorase activators and chemical reducers; Diaphorase/resazurin coupled assay, resorufin fluorescence, 16 min; stronger effect = higher value; 1 = vehicle wells, 0 = NADH-free wells; activation factor at 20 µM; 190,000 tested, 0.005% active;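 active = diaphorase activity raised at least twofold by the compound at 20 µM; inactive = activation factor below 2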
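Material: purified diaphorase enzyme from Clostridium kluyveri; Also added: 0.114 mM NADH and 0.1 mM resazurin, final amounts; Doses: single compound dose of 20 µM, 1% DMSO final; Times: 16 min enzyme reaction, ambient temperature; Detection: resorufin fluorescence, excitation 544 nm, emission 590 nm; Measure: increased resorufin signal from activators or reducing compounds.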
Diaphorase inh: diaphorase inhibition or chemical oxidation counter-screen; diaphorase resazurin-to-resorufin fluorescence, NADH, 16 min; bacterial (C. kluyveri) enzyme, not human; inhibition, % at 20 µM; 190,000 tested, 0.69% active; AID 1217;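 active = primary screen inhibition at 20 µM above a set limit, cut at about 50% in these data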
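Benchmarks: positive control wells lacking NADH, neutral wells with DMSO only. System: bacterial diaphorase enzyme (C. kluyveri). Input: 0.14 U/mL diaphorase, enzyme working solution. Detection: resorufin fluorescence, excitation 544 nm, emission 590 nm. Times: 16-min room-temperature incubation before reading.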
Redox H2O2 prof: compounds producing H2O2 with reducing agent – biochemical, NIH compound library profiling, artefact control for MLSCN library redox annotation, primary screen | AID 878 | DTT-dependent redox cycling H2O2, phenol red/HRP absorbance; 100% = 100 µM peroxide control, 0% = buffer | activation, % at 10 µM | 200,000 tested, 0.03% active;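 active = activation of at least 50% relative to the plate's high and low controls in the primary single-dose screen; inactive = activation below 50%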;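 also: compound incubated with DTT at 0.8 mM final as the reducing agent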
PfG6PD confirm: confirmation of Plasmodium falciparum G6PD inhibitors; shares compounds with PfG6PD inh; recombinant PfGluPho, NADPH-diaphorase-resazurin fluorescence; inhibition, % at 20 µM; 2,400 tested, 34% active; AID 504753;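 active = inhibition of at least 50% at 20 µM in any single replicate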
Diaph ctr 10uM: inhibits diaphorase or oxidizes, flagging false PfG6PD hits | shares compounds with PfG6PD inh | inhibition, % at 20 µM | 820 tested, 39% active | diaphorase-coupled resazurin reduction, fluorescence, NADPH 10 uM;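 active = average inhibition reaching 50% or more with the compound at 20 µM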;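 also: resorufin red fluorescence formed as diaphorase reduces resazurin using NADPH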
Diaphorase 30uM: inhibits diaphorase or oxidizes, flagging false PfG6PD hits. AID 504863. 820 tested, 29% active. inhibition, % at 20 µM. Diaphorase/resazurin coupled assay, resorufin fluorescence, 30 uM NADPH. shares compounds with PfG6PD inh;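 active = inhibition averaging 50% or more, tested at 20 µM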
Numbers stand for hits; 0 = inactive; - = no result shown. The full list was thinned out, with hits kept by preference. Rule as the data show it, unless noted: active = inhibition above about 50%; inactive = the rest.

SMILES | L major viab | PfG6PD inh | G6PDH counter | Diaph act CS | Diaphorase inh | Redox H2O2 prof | PfG6PD confirm | others
O=S(=O)(Nc1cccc(-c2cn3cccnc3n2)c1)c1ccc(-c2ccccc2)cc1 | 0 | 0 | 0 | 0 | 0 | 0 | -
Cc1cc(C)c(C)c(Cn2c(CO)nc3ccccc32)c1C | 0 | 69.3 | 0 | 0 | 0 | 0 | 0
CCOc1ccc(C(=O)/C=C/c2cn(CN3CCN(C)CC3)c3ccccc23)cc1 | 0 | 62 | 0 | 0 | 0 | 0 | 0
C=CCNC(=S)N/N=C1\CCS(=O)(=O)c2ccccc21 | - | 0 | - | - | - | - | -
CN(C)S(=O)(=O)c1ccc(N2CCCC2)c(C(=O)NNC(=O)COc2cccc(F)c2)c1 | - | 0 | - | - | - | - | -
COc1cccc(Nc2cc(C)c3ccccc3n2)c1 | - | 61 | - | - | - | - | 0
CCCCn1c(N)c(N(CCOC)C(=O)CN(C)S(=O)(=O)c2ccc(C)cc2)c(=O)[nH]c1=O | - | 0 | - | - | - | - | -
N#Cc1nc(-c2cccs2)oc1NCC1CCCO1 (stereo not given) | 0 | 0 | 0 | 0 | 0 | 0 | -
Cc1cc(Cl)ccc1OCCCC(=O)N/N=C/c1cccc([N+](=O)[O-])c1 | 0 | 112 | 0 | 0 | 0 | 0 | 94 | Diaph ctr 10uM=81;Diaphorase 30uM=57
O=C(NCCc1ccccc1)c1ccc2nc(-c3ccco3)c(-c3ccco3)nc2c1 | 72 | 60 | 0 | 0 | 0 | 0 | 0
Cc1nc(N/N=C/c2ccc(O)cc2)c2cnn(-c3ccccc3)c2n1 | 67 | 0 | 0 | 0 | 0 | 0 | -
CNc1nc(-c2ccccc2)[n+](-c2ccc(C)cc2)s1 | 0 | 108.4 | 0 | 0 | 0 | 0 | 107.1 | Diaph ctr 10uM=0;Diaphorase 30uM=0
O=C(CNC(=O)c1ccco1)OCC(=O)c1ccc([N+](=O)[O-])cc1 | - | 63 | - | - | - | - | 66 | Diaph ctr 10uM=0;Diaphorase 30uM=0
CCOc1ccc(N(CC(=O)NC2CCCCC2)C(=O)CCC(=O)Nc2nccs2)cc1 | - | 0 | - | - | - | - | -
COc1ccccc1CNC(=O)CSc1nc(-c2ccccc2)cn1N | 0 | 0 | 0 | 0 | 0 | 0 | -
C/C(Cn1nnc([N+](=O)[O-])n1)=N\NC(=O)c1ccc(O)cc1 | - | 71.4 | - | - | - | - | 53.5 | Diaph ctr 10uM=0;Diaphorase 30uM=0
O=C(O)c1ccc(N=Nc2c(O)[nH]c3ccc(Br)cc23)cc1 | - | 0 | - | - | - | - | -
CC(=O)Nc1ccccc1N(C)S(=O)(=O)c1ccc(C)cc1 | 0 | 0 | 0 | 0 | 0 | 0 | -
Cc1cc(C)cc(NS(=O)(=O)c2ccc(NC(=O)C3CCCCC3C(=O)O)cc2)c1 (stereo not given) | 0 | 0 | 0 | 0 | 0 | 0 | -
COc1ccc(F)cc1C(=O)C1CCCN(Cc2c[nH]c3ccccc23)C1 (stereo not given) | 0 | 0 | 0 | 0 | 0 | 0 | -
COc1ccccc1NS(=O)(=O)c1cc(NC(=O)c2cccs2)ccc1N1CCCC1 | 94 | 79 | 0 | 0 | 0 | 0 | 0
COc1ccccc1/C=N/NC(=O)CCSc1ccccc1 | 0 | 63 | 0 | 0 | 0 | 0 | 72 | Diaph ctr 10uM=65;Diaphorase 30uM=67
Cc1sc2ncnc(N3CCC(C(=O)Nc4cc(C(F)(F)F)ccc4OCC(F)(F)F)CC3)c2c1C | - | 0 | - | - | - | - | -
O=C(NNS(=O)(=O)c1ccc2ccccc2c1)c1cccnc1 | 0 | 0 | 0 | 0 | 0 | 0 | -
COc1ccc(NC(=S)N2CCN(C/C=C/c3ccccc3)CC2)c(OC)c1 | 0 | 0 | 0 | 0 | 0 | 0 | -
Fc1cccc(Cl)c1CNc1ccc(N2CCCC2)cc1 | 0 | 106 | 0 | 0 | 79 | 0 | 87 | Diaph ctr 10uM=0;Diaphorase 30uM=0
Cc1ccc(-c2nn(C)c(=O)c3ccccc23)cc1CNC(=O)/C=C/c1ccccc1 | 0 | 77 | 0 | 0 | 0 | 0 | 76 | Diaph ctr 10uM=59;Diaphorase 30uM=0
O=C(Nc1cccc(Cl)c1)N1CCOCC1 | - | 0 | - | - | - | - | -
